Data taken from ChEMBL document CHEMBL3272149, “Synthesis and antibacterial activity of some derivatives of tolypomycinone. Relationship between structure and activity in ansamycins” (J Med Chem, 1977).
Values after ≈ are worked out from the molar mass of the structure shown.

Key:
Assay type in all cases: functional
[1] = system: Klebsiella pneumoniae; assay: Antibacterial activity against Klebsiella pneumoniae Ottaviani assessed as inhibition of visible growth after 24 hrs by serial dilution method
[2] = system: Staphylococcus aureus; assay: Antibacterial activity against Staphylococcus aureus 209 P(FDA) assessed as inhibition of visible growth after 24 hrs by serial dilution method
[3] = system: Salmonella enterica subsp. enterica serovar Paratyphi B; assay: Antibacterial activity against Salmonella paratyphi B 0248 K assessed as inhibition of visible growth after 24 hrs by serial dilution method
Outline: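 Broth tube serial dilution in Brain Heart Infusion medium; inoculum 10^6 cells/mL; incubation 24 h at 35 °C; MIC taken as the lowest antibiotic concentration that prevented visible growth.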

[4] = system: Escherichia coli; assay: Antibacterial activity against Escherichia coli MC/35 assessed as inhibition of visible growth after 24 hrs by serial dilution method; conditions: MC/35, 24 h

CO[C@H]1/C=C/O[C@@]2(C)Oc3c(C)c(O)c4c(c3C2=O)C(=O)C(NCC2CCCN(C)C2)=C(NC(=O)/C(C)=C\C(=O)[C@@H]2C[C@@H]2[C@H](O)[C@@H](C)[C@@H](O)[C@@H](C)[C@H](OC(C)=O)[C@@H]1C)C4=O (some centres undefined)
MIC [1]: 12 µg/mL (≈ 14.4 µM) | MIC [2]: 0.025 µg/mL (≈ 0.0299 µM) | MIC [3]: 12 µg/mL (≈ 14.4 µM) | MIC [4]: 12 µg/mL (≈ 14.4 µM)

CNC1=C2NC(=O)C(C)(NC)CC(=O)[C@@H]3C[C@@H]3[C@H](O)[C@@H](C)[C@@H](O)[C@@H](C)[C@H](OC(C)=O)[C@H](C)[C@@H](OC)/C=C/O[C@@]3(C)Oc4c(C)c(O)c(c(c4C3=O)C1=O)C2=O (some centres undefined)
MIC [1]: > 100 µg/mL | MIC [2]: 0.005 µg/mL (≈ 0.00649 µM) | MIC [3]: 50 µg/mL (≈ 64.9 µM) | MIC [4]: > 100 µg/mL

CO[C@H]1/C=C/O[C@@]2(C)Oc3c(C)c(O)c4c(c3C2=O)C(=O)C(NCc2ccccc2)=C(NC(=O)C(C)(NCc2ccccc2)CC(=O)[C@@H]2C[C@@H]2[C@H](O)[C@@H](C)[C@@H](O)[C@@H](C)[C@H](OC(C)=O)[C@@H]1C)C4=O (some centres undefined)
MIC [2]: 0.25 µg/mL (≈ 0.271 µM)

CO[C@H]1/C=C/O[C@@]2(C)Oc3c(C)c(O)c4c(c3C2=O)C(=O)C(NCc2ccccn2)=C(NC(=O)/C(C)=C\C(=O)[C@@H]2C[C@@H]2[C@H](O)[C@@H](C)[C@@H](O)[C@@H](C)[C@H](OC(C)=O)[C@@H]1C)C4=O
MIC [1]: 12 µg/mL (≈ 14.7 µM) | MIC [2]: < 0.005 µg/mL | MIC [3]: 25 µg/mL (≈ 30.6 µM) | MIC [4]: 6 µg/mL (≈ 7.35 µM)

CO[C@H]1/C=C/O[C@@]2(C)Oc3c(C)c(O)c4c(c3C2=O)C(=O)C(NCC2CCCO2)=C(NC(=O)/C(C)=C\C(=O)[C@@H]2C[C@@H]2[C@H](O)[C@@H](C)[C@@H](O)[C@@H](C)[C@H](OC(C)=O)[C@@H]1C)C4=O (some centres undefined)
MIC [1]: 25 µg/mL (≈ 30.9 µM) | MIC [2]: 0.005 µg/mL (≈ 0.00618 µM) | MIC [3]: 12 µg/mL (≈ 14.8 µM) | MIC [4]: 6 µg/mL (≈ 7.42 µM)

CO[C@H]1/C=C/O[C@@]2(C)Oc3c(C)c(O)c4c(c3C2=O)C(=O)C(NCCc2c[nH]cn2)=C(NC(=O)/C(C)=C\C(=O)[C@@H]2C[C@@H]2[C@H](O)[C@@H](C)[C@@H](O)[C@@H](C)[C@H](OC(C)=O)[C@@H]1C)C4=O
MIC [1]: 12 µg/mL (≈ 14.7 µM) | MIC [2]: 0.05 µg/mL (≈ 0.0611 µM) | MIC [3]: 12 µg/mL (≈ 14.7 µM) | MIC [4]: 50 µg/mL (≈ 61.1 µM)

COC1/C=C/OC2(C)Oc3c(C)c(O)c4c(c3C2=O)C(=O)C=C(NC(=O)/C(C)=C\C(=O)C2CC2C(O)C(C)C(O)C(C)C(OC(C)=O)C1C)C4=O (centres undefined) [TOLYPOMYCINONE]
MIC [2]: 0.5 µg/mL (≈ 0.704 µM)

CO[C@H]1/C=C/O[C@@]2(C)Oc3c(C)c(O)c4c(c3C2=O)C(=O)C(NCCN2CCN(C)CC2)=C(NC(=O)/C(C)=C\C(=O)[C@@H]2C[C@@H]2[C@H](O)[C@@H](C)[C@@H](O)[C@@H](C)[C@H](OC(C)=O)[C@@H]1C)C4=O
MIC [1]: 12 µg/mL (≈ 14.1 µM) | MIC [2]: 0.025 µg/mL (≈ 0.0294 µM) | MIC [3]: 6 µg/mL (≈ 7.05 µM) | MIC [4]: 25 µg/mL (≈ 29.4 µM)

CO[C@H]1/C=C/O[C@@]2(C)Oc3c(C)c(O)c4c(c3C2=O)C(=O)C(NCc2ccccc2)=C(NC(=O)/C(C)=C\C(=O)[C@@H]2C[C@@H]2[C@H](O)[C@@H](C)[C@@H](O)[C@@H](C)[C@H](OC(C)=O)[C@@H]1C)C4=O
MIC [2]: < 0.005 µg/mL

CO[C@H]1/C=C/O[C@@]2(C)Oc3c(C)c(O)c4c(c3C2=O)C(=O)C(NCCCO)=C(NC(=O)/C(C)=C\C(=O)[C@@H]2C[C@@H]2[C@H](O)[C@@H](C)[C@@H](O)[C@@H](C)[C@H](OC(C)=O)[C@@H]1C)C4=O
MIC [1]: 25 µg/mL (≈ 31.9 µM) | MIC [2]: 0.025 µg/mL (≈ 0.0319 µM) | MIC [3]: 12 µg/mL (≈ 15.3 µM) | MIC [4]: 12 µg/mL (≈ 15.3 µM)

CO[C@H]1/C=C/O[C@@]2(C)Oc3c(C)c(O)c4c(c3C2=O)C(=O)C(NCCCN2CCC(=O)C2)=C(NC(=O)/C(C)=C\C(=O)[C@@H]2C[C@@H]2[C@H](O)[C@@H](C)[C@@H](O)[C@@H](C)[C@H](OC(C)=O)[C@@H]1C)C4=O
MIC [2]: 0.005 µg/mL (≈ 0.00588 µM) | MIC [3]: 25 µg/mL (≈ 29.4 µM) | MIC [4]: 50 µg/mL (≈ 58.8 µM)

CO[C@H]1/C=C/O[C@@]2(C)Oc3c(C)c(O)c4c(c3C2=O)C(=O)C=C(NC(=O)C(C)CC(=O)[C@@H]2C[C@@H]2[C@H](O)[C@@H](C)[C@@H](O)[C@@H](C)[C@H](OC(C)=O)[C@@H]1C)C4=O (some centres undefined)
MIC [2]: 0.5 µg/mL (≈ 0.702 µM)

CO[C@H]1/C=C/O[C@@]2(C)Oc3c(C)c(O)c4c(c3C2=O)/C(=N/[C@@H]2CC[C@@H](O)O[C@H]2C)C=C(NC(=O)/C(C)=C\C(=O)[C@@H]2C[C@@H]2[C@H](O)[C@@H](C)[C@@H](O)[C@@H](C)[C@H](OC(C)=O)[C@@H]1C)C4=O
MIC [1]: 100 µg/mL (≈ 122 µM) | MIC [2]: 0.025 µg/mL (≈ 0.0304 µM) | MIC [3]: > 100 µg/mL | MIC [4]: > 100 µg/mL

CNC1=C2NC(=O)C(C)CC(=O)[C@@H]3C[C@@H]3[C@H](O)[C@@H](C)[C@@H](O)[C@@H](C)[C@H](OC(C)=O)[C@H](C)[C@@H](OC)/C=C/O[C@@]3(C)Oc4c(C)c(O)c(c(c4C3=O)C1=O)C2=O (some centres undefined)
MIC [2]: 0.5 µg/mL (≈ 0.675 µM)

CO[C@H]1/C=C/O[C@@]2(C)Oc3c(C)c(O)c4c(c3C2=O)C(=O)C(NCc2ccc3c(c2)OCO3)=C(NC(=O)/C(C)=C\C(=O)[C@@H]2C[C@@H]2[C@H](O)[C@@H](C)[C@@H](O)[C@@H](C)[C@H](OC(C)=O)[C@@H]1C)C4=O
MIC [1]: > 100 µg/mL | MIC [2]: < 0.005 µg/mL | MIC [3]: 100 µg/mL (≈ 116 µM) | MIC [4]: > 100 µg/mL
